According to ChEMBL document CHEMBL1129793, “Quantitative structure-activity relationships for the in vitro antimycobacterial activity of pyrazinoic acid esters” (J Med Chem, 1996):

System: not listed separately
Assay: t1/2 (min) in equine serum
Type: ADME, organism-based, Equus caballus
Conditions: horse
In short: (§1)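 Ester from a 1 mg/mL stock was mixed with 5% aqueous equine serum in 0.01 M KH2PO4, pH 7.2. Aliquots were taken at 0, 5, 10, 15, 30, 60 and 120 min and quenched with an equal volume of acetonitrile, then filtered. Remaining ester was measured by isocratic reverse-phase HPLC (80% acetonitrile/20% 0.1 M sodium acetate, pH 5.0), with UV detection at 265 nm against a standard curve. Half-life is the time to 50% conversion to the acid.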

SMILES | half-life
CCC(C)OC(=O)c1cnccn1 (stereo unspecified) | 0.685 h
COC(=O)c1cnc(OC)cn1 | 5 h
O=C(OCc1ccccc1)c1cnccn1 | 0.0717 h
CCCCCCOC(=O)c1cnc(F)cn1 | 0.0467 h
COC(=O)c1cnc(C)cn1 | 20 h
CCCCCC(CC)OC(=O)c1cnc(C)cn1 (stereo unspecified) | 0.0167 h
CC(C)COC(=O)c1cnccn1 | 3.45 h
COC(=O)c1cnccn1 | 7.83 h
CCCOC(=O)c1cnc(C)cn1 | 2.07 h
COC(=O)c1cnc(F)cn1 | 3.7 h
CCCCCCC(C)OC(=O)c1cnc(F)cn1 (stereo unspecified) | 0.115 h

System: not listed separately
Assay: T1/2 in equine serum
Type: ADME, organism-based, Equus caballus
Conditions: horse
In short: as §1, with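 “7.2.” for “7.2. Aliquots were taken at 0, 5, 10, 15, 30, 60 and 120 min and quenched with an equal volume of acetonitrile, then filtered.”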

SMILES | half-life
CCCCCCCOC(=O)c1cnc(C)cn1 | 0.0533 h
CC(C)(C)OC(=O)c1cnc(Cl)cn1 | 20 h
CCCCCCC(C)(C)OC(=O)c1cnc(Cl)cn1 | 8.5 h
CCCCCCCC(C)OC(=O)c1cnc(Cl)cn1 (stereo unspecified) | 0.5 h

System: not listed separately
Assay: Partition coefficient (logP)
Type: physicochemical
Conditions: octanol/water

SMILES | logP
CCC(C)OC(=O)c1cnccn1 (stereo unspecified) | 1.05
COC(=O)c1cnc(OC)cn1 | 0.74
O=C(OCc1ccccc1)c1cnccn1 | 1.49
CCCCCCOC(=O)c1cnc(F)cn1 | 2.96
COC(=O)c1cnc(C)cn1 | 0.15
CCCCCC(CC)OC(=O)c1cnc(C)cn1 (stereo unspecified) | 3.72
CC(C)COC(=O)c1cnccn1 | 1.07
CCCCCCCOC(=O)c1cnc(C)cn1 | 3.35
CC(C)(C)OC(=O)c1cnc(Cl)cn1 | 1.7
CCCOC(=O)c1cnc(C)cn1 | 1.15
CCCCCCC(C)(C)OC(=O)c1cnc(Cl)cn1 | 4.39
CCCCCCCC(C)OC(=O)c1cnc(Cl)cn1 (stereo unspecified) | 4.14
COC(=O)c1cnc(F)cn1 | 0.27
CCCCCCC(C)OC(=O)c1cnc(F)cn1 (stereo unspecified) | 3.23

System: Mycobacterium avium
Assay: In vitro activity against Mycobacterium avium (MAC-101)
Type: functional
Conditions: not given
In short: (§2)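 Broth macrodilution MIC. Cultures were grown in modified Middlebrook 7H10 broth (agar and malachite green omitted) with 10% OADC and 0.05% Tween 80, shaken at 37 °C for 3 days, then diluted in 7H10 broth to 1 Klett unit/mL. Test agents were dissolved in water or DMSO and filter-sterilised, then serially diluted 2-fold in 7H10 broth at pH 5.8. Tubes were shaken at 37 °C for 7–10 days, with a drug-free control. MIC was the lowest concentration with no visible turbidity, expressed in mmol/L.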

SMILES | Log 1/MMIC
CCC(C)OC(=O)c1cnccn1 (stereo unspecified) | -0.152
COC(=O)c1cnc(OC)cn1 | -0.183
O=C(OCc1ccccc1)c1cnccn1 | 0.525
CCCCCCOC(=O)c1cnc(F)cn1 | 0.548
COC(=O)c1cnc(C)cn1 | -0.226
CCCCCC(CC)OC(=O)c1cnc(C)cn1 (stereo unspecified) | 0.592
CC(C)COC(=O)c1cnccn1 | -0.152
COC(=O)c1cnccn1 | -0.268
CCCOC(=O)c1cnc(C)cn1 | 0.45
COC(=O)c1cnc(F)cn1 | 0.387
CCCCCCC(C)OC(=O)c1cnc(F)cn1 (stereo unspecified) | 0.9

System: Mycobacterium avium
Assay: In vitro activity against Mycobacterium avium (MAC-101).
Type: functional
Conditions: not given
In short: as §2

SMILES | Log 1/MMIC
CCCCCCCOC(=O)c1cnc(C)cn1 | 0.868
CC(C)(C)OC(=O)c1cnc(Cl)cn1 | 0.225
CCCCCCC(C)(C)OC(=O)c1cnc(Cl)cn1 | 0.648
CCCCCCCC(C)OC(=O)c1cnc(Cl)cn1 (stereo unspecified) | 0.949

System: Mycobacterium tuberculosis
Assay: In vitro activity against Mycobacterium tuberculosis (ATCC 27294)
Type: functional
Conditions: not given
In short: as §2

SMILES | Log 1/MMIC
CCC(C)OC(=O)c1cnccn1 (stereo unspecified) | 1.353
COC(=O)c1cnc(C)cn1 | 0.978
CCCCCC(CC)OC(=O)c1cnc(C)cn1 (stereo unspecified) | 1.194
CC(C)COC(=O)c1cnccn1 | 1.955
COC(=O)c1cnccn1 | 1.237
CCCCCCCOC(=O)c1cnc(C)cn1 | 2.675
CC(C)(C)OC(=O)c1cnc(Cl)cn1 | 1.73
CCCOC(=O)c1cnc(C)cn1 | 1.955
CCCCCCC(C)(C)OC(=O)c1cnc(Cl)cn1 | 3.057
CCCCCCCC(C)OC(=O)c1cnc(Cl)cn1 (stereo unspecified) | 2.455
COC(=O)c1cnc(F)cn1 | 1.591
CCCCCCC(C)OC(=O)c1cnc(F)cn1 (stereo unspecified) | 2.104

System: Mycobacterium tuberculosis
Assay: In vitro activity against Mycobacterium tuberculosis (ATCC 35801)
Type: functional
Conditions: not given
In short: as §2

SMILES | Log 1/MMIC
CCCCCCOC(=O)c1cnc(F)cn1 | 1.753
COC(=O)c1cnc(C)cn1 | 1.279
CCCCCC(CC)OC(=O)c1cnc(C)cn1 (stereo unspecified) | 2.7
CC(C)COC(=O)c1cnccn1 | 1.654
COC(=O)c1cnccn1 | 0.936
CCCCCCCOC(=O)c1cnc(C)cn1 | 2.976
CC(C)(C)OC(=O)c1cnc(Cl)cn1 | 2.031
CCCOC(=O)c1cnc(C)cn1 | 1.654
CCCCCCC(C)(C)OC(=O)c1cnc(Cl)cn1 | 1.852
CCCCCCCC(C)OC(=O)c1cnc(Cl)cn1 (stereo unspecified) | 2.756
CCCCCCC(C)OC(=O)c1cnc(F)cn1 (stereo unspecified) | 1.803

System: Mycobacterium tuberculosis
Assay: In vitro activity against Mycobacterium tuberculosis (ATCC 35828)
Type: functional
Conditions: not given
In short: as §2

SMILES | Log 1/MMIC
O=C(OCc1ccccc1)c1cnccn1 | 2.03
COC(=O)c1cnc(C)cn1 | 0.978
CCCCCC(CC)OC(=O)c1cnc(C)cn1 (stereo unspecified) | 1.495
CC(C)COC(=O)c1cnccn1 | 1.654
CCCCCCCOC(=O)c1cnc(C)cn1 | 2.373
CC(C)(C)OC(=O)c1cnc(Cl)cn1 | 1.73
CCCCCCC(C)(C)OC(=O)c1cnc(Cl)cn1 | 3.057
CCCCCCCC(C)OC(=O)c1cnc(Cl)cn1 (stereo unspecified) | 2.153
CCCCCCC(C)OC(=O)c1cnc(F)cn1 (stereo unspecified) | 1.803

System: Mycobacterium kansasii
Assay: In vitro activity against Mycobacterium kansasii (SWK)
Type: functional
Conditions: not given
In short: as §2

SMILES | Log 1/MMIC
CCC(C)OC(=O)c1cnccn1 (stereo unspecified) | 1.052
COC(=O)c1cnc(OC)cn1 | 0.42
O=C(OCc1ccccc1)c1cnccn1 | 2.331
CCCCCCOC(=O)c1cnc(F)cn1 | 1.452
COC(=O)c1cnc(C)cn1 | 0.677
CCCCCC(CC)OC(=O)c1cnc(C)cn1 (stereo unspecified) | 1.796
CC(C)COC(=O)c1cnccn1 | 1.052
COC(=O)c1cnccn1 | 0.334
CCCOC(=O)c1cnc(C)cn1 | 1.353
COC(=O)c1cnc(F)cn1 | 1.29
CCCCCCC(C)OC(=O)c1cnc(F)cn1 (stereo unspecified) | 3.928

System: Mycobacterium kansasii
Assay: in vitro activity against Mycobacterium kansasii (SWK).
Type: functional
Conditions: not given
In short: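 M. kansasii clinical isolate SWK was grown 3 days at 37 °C with shaking in modified Middlebrook 7H10 broth with 10% OADC and 0.05% Tween 80, then diluted. It was tested in serial 2-fold dilutions in 7H10 broth at pH 5.8, shaken at 37 °C for 7–10 days, with a drug-free control. MIC was the lowest concentration giving no visible turbidity, expressed in mmol/L.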

SMILES | Log 1/MMIC
CCCCCCCOC(=O)c1cnc(C)cn1 | 1.771
CC(C)(C)OC(=O)c1cnc(Cl)cn1 | 2.633
CCCCCCC(C)(C)OC(=O)c1cnc(Cl)cn1 | 2.455
CCCCCCCC(C)OC(=O)c1cnc(Cl)cn1 (stereo unspecified) | 3.977

System: Mycobacterium avium
Assay: In vitro activity against Mycobacterium avium (ATCC49601)
Type: functional
Conditions: not given
In short: as §2

SMILES | Log 1/MMIC
CCC(C)OC(=O)c1cnccn1 (stereo unspecified) | -0.755
COC(=O)c1cnc(OC)cn1 | -0.183
O=C(OCc1ccccc1)c1cnccn1 | 0.525
CCCCCCOC(=O)c1cnc(F)cn1 | 0.548
COC(=O)c1cnc(C)cn1 | -0.226
CCCCCC(CC)OC(=O)c1cnc(C)cn1 (stereo unspecified) | 0.592
CC(C)COC(=O)c1cnccn1 | -0.152
COC(=O)c1cnccn1 | -0.268
CCCOC(=O)c1cnc(C)cn1 | 0.45
COC(=O)c1cnc(F)cn1 | 0.387
CCCCCCC(C)OC(=O)c1cnc(F)cn1 (stereo unspecified) | 0.599

System: Mycobacterium avium
Assay: In vitro activity against Mycobacterium avium (ATCC 49601).
Type: functional
Conditions: not given
In short: as §2

SMILES | Log 1/MMIC
CCCCCCCOC(=O)c1cnc(C)cn1 | 0.868
CC(C)(C)OC(=O)c1cnc(Cl)cn1 | 2.33
CCCCCCC(C)(C)OC(=O)c1cnc(Cl)cn1 | 0.648
CCCCCCCC(C)OC(=O)c1cnc(Cl)cn1 (stereo unspecified) | 0.949
